Source: ChEMBL document CHEMBL1921796, “Synthesis of 6-(het) ary Xylocydine analogues and evaluating their inhibitory activities of CDK1 and CDK2 in vitro” (Bioorg Med Chem, 2011)

Experiments:
[1] = target: Cyclin-dependent kinase 2/cyclin A (Homo sapiens, UniProt P24941+P20248+P78396); experiment: (§1) Inhibition of CDK2/Cyclin A2 in human HeLa cell extracts using histone H1 as substrate preincubated for 30 mins before substrate addition measured after 15 mins by autoradiography; assay type: protein-complex assay; details: hela
In short: (§2)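 CDK2 immunoprecipitated (6 h, 4 °C) from 200 µg extract of HeLa cells seeded 24 h and then given 50 µg/ml etoposide in DMEM with 5% newborn calf serum for 12 h. After washing, kinase preincubated 30 min with 0–200 µM inhibitor.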

[2] = target: Cyclin-dependent kinase 1/cyclin B1 (Homo sapiens, UniProt P06493+P14635); experiment: (§3) Inhibition of CDK1/Cyclin B in human HeLa cell extracts using histone H1 as substrate preincubated for 30 mins before substrate addition measured after 15 mins by autoradiography; assay type: protein-complex assay; details: hela
In short: (§4)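 HeLa cells seeded for 24 h, then given 80 nM paclitaxel in DMEM with 5% newborn calf serum for 12 h. 200 µg extract immunoprecipitated with anti-CDK1 antibody, 6 h at 4 °C, and washed.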

[3] = target: Cyclin-dependent kinase 2/cyclin A (Homo sapiens, UniProt P24941); experiment: as §1; assay type: protein-complex assay; in short: as §2
[4] = test system: HeLa; experiment: Cell cycle arrest in human HeLa cells assessed as accumulation at G1/S phase at 6.25 uM after 72 hrs by DAPI staining-based FACS analysis (reference value: 86.27%); assay type: functional
[5] = test system: HeLa; experiment: Cell cycle arrest in human HeLa cells assessed as accumulation at G1/S phase at 12.5 uM after 72 hrs by DAPI staining-based FACS analysis (reference value: 86.27%); assay type: functional
[6] = target: Cyclin-dependent kinase 1/cyclin B1 (Homo sapiens, UniProt P06493); experiment: as §3; assay type: protein-complex assay; in short: as §4
[7] = test system: HeLa; experiment: Cell cycle arrest in human HeLa cells assessed as accumulation at G2 phase at 12.5 uM after 72 hrs by DAPI staining-based FACS analysis (reference value: 13.73%); assay type: functional
[8] = test system: HeLa; experiment: Cell cycle arrest in human HeLa cells assessed as accumulation at G2 phase at 6.25 uM after 72 hrs by DAPI staining-based FACS analysis (reference value: 13.73%); assay type: functional

Cyclin-dependent kinase 1/cyclin B1 (Homo sapiens, UniProt P06493), sequence (P06493 whole entry): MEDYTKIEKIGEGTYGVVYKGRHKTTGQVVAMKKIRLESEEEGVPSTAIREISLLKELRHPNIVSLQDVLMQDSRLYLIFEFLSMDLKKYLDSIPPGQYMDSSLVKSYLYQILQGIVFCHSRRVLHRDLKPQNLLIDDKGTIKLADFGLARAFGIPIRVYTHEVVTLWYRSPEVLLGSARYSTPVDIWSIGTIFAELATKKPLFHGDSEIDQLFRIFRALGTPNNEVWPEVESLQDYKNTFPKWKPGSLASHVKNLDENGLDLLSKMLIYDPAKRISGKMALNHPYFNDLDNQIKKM
Cyclin-dependent kinase 1/cyclin B1 (Homo sapiens, UniProt P06493), sequence (P14635 whole entry, further chain): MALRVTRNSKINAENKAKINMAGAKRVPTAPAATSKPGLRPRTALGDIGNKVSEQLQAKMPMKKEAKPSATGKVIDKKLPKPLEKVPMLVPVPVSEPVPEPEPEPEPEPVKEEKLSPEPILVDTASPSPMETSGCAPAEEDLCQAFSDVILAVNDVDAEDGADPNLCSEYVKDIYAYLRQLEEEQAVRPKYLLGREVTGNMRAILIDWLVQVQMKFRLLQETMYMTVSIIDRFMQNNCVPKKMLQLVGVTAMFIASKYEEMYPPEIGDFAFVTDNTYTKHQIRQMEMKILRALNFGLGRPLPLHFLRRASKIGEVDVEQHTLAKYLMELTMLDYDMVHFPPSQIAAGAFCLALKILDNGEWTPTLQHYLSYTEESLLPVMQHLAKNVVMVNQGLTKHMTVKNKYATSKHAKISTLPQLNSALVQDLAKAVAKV
Cyclin-dependent kinase 1/cyclin B1 (Homo sapiens, UniProt P06493+P14635), sequence (P06493 whole entry): as the sequence (P06493 whole entry) above
Cyclin-dependent kinase 1/cyclin B1 (Homo sapiens, UniProt P06493+P14635), sequence (P14635 whole entry): as the sequence (P14635 whole entry, further chain) above

Row | SMILES | IC50 [1] | IC50 [2] | further results
1 | NC(=O)c1c(-c2ccc(Br)s2)n([C@H]2O[C@@H](CO)[C@@H](O)[C@@H]2O)c2ncnc(N)c12 | Not Active | Not Active | 
2 | NC(=O)c1c(-c2cccc(Br)c2)n([C@H]2O[C@@H](CO)[C@@H](O)[C@@H]2O)c2ncnc(N)c12 | Not Active | Not Active | 
3 | N#Cc1c(-c2ccc[nH]2)n([C@H]2O[C@@H](CO)[C@@H](O)[C@@H]2O)c2ncnc(N)c12 | Not Active | Not Active | 
4 | N#Cc1c(-c2cccs2)n([C@H]2O[C@@H](CO)[C@@H](O)[C@@H]2O)c2ncnc(N)c12 |  |  | IC50 [3]: 4.6 µM; Activity [4]: 96.3%; Activity [5]: 99.87%; IC50 [6]: > 100 µM; Activity [7]: 0.13%; Activity [8]: 3.7%
5 | NC(=O)c1c(-c2ccc(Br)cc2)n([C@H]2O[C@@H](CO)[C@@H](O)[C@@H]2O)c2ncnc(N)c12 | Not Active | Not Active | 
6 | N#Cc1c(Br)n([C@H]2O[C@@H](CO)[C@@H](O)[C@@H]2O)c2ncnc(N)c12 | Not Active | Not Active | 
7 | N#Cc1c(-c2ccc(Br)s2)n([C@H]2O[C@@H](CO)[C@@H](O)[C@@H]2O)c2ncnc(N)c12 |  |  | IC50 [3]: 55 µM; Activity [4]: 86.83%; Activity [5]: 99.79%; IC50 [6]: > 100 µM; Activity [7]: 0.22%; Activity [8]: 13.17%
8 | Cc1ccc(-c2c(C#N)c3c(N)ncnc3n2[C@H]2O[C@@H](CO)[C@@H](O)[C@@H]2O)cc1 | Not Active | Not Active | 
9 | N#Cc1c(-c2ccc(Br)cc2)n([C@H]2O[C@@H](CO)[C@@H](O)[C@@H]2O)c2ncnc(N)c12 | Not Active | Not Active | 
10 | NC(=O)c1c(-c2ccc[nH]2)n([C@H]2O[C@@H](CO)[C@@H](O)[C@@H]2O)c2ncnc(N)c12 | Not Active | Not Active | 
11 | Cc1ccc(-c2c(C(N)=O)c3c(N)ncnc3n2[C@H]2O[C@@H](CO)[C@@H](O)[C@@H]2O)cc1 | Not Active | Not Active | 
12 | COc1ccc(-c2c(C#N)c3c(N)ncnc3n2[C@H]2O[C@@H](CO)[C@@H](O)[C@@H]2O)cc1 | Not Active | Not Active | 
13 | CC(C)(C)c1ccc(-c2c(C#N)c3c(N)ncnc3n2[C@H]2O[C@@H](CO)[C@@H](O)[C@@H]2O)cc1 | Not Active | Not Active | 
14 | N#Cc1c(-c2cccc(Br)c2)n([C@H]2O[C@@H](CO)[C@@H](O)[C@@H]2O)c2ncnc(N)c12 | Not Active | Not Active | 
15 | COc1ccc(-c2c(C(N)=O)c3c(N)ncnc3n2[C@H]2O[C@@H](CO)[C@@H](O)[C@@H]2O)cc1 | Not Active | Not Active | 
16 | NC(=O)c1c(-c2cccs2)n([C@H]2O[C@@H](CO)[C@@H](O)[C@@H]2O)c2ncnc(N)c12 | Not Active | Not Active | 
17 | COc1cccc(-c2c(C#N)c3c(N)ncnc3n2[C@H]2O[C@@H](CO)[C@@H](O)[C@@H]2O)c1 | Not Active | Not Active | 
18 | NC(=O)c1c(Br)n([C@H]2O[C@@H](CO)[C@@H](O)[C@@H]2O)c2ncnc(N)c12 [XYLOCYDINE] |  |  | IC50 [3]: 0.061 µM; IC50 [6]: 0.0014 µM
19 | NC(=O)c1c(-c2ccco2)n([C@H]2O[C@@H](CO)[C@@H](O)[C@@H]2O)c2ncnc(N)c12 | Not Active | Not Active | 
20 | N#Cc1c(-c2ccco2)n([C@H]2O[C@@H](CO)[C@@H](O)[C@@H]2O)c2ncnc(N)c12 |  |  | IC50 [3]: 4.8 µM; Activity [4]: 85.13%; Activity [5]: 92.74%; IC50 [6]: > 100 µM; Activity [7]: 7.26%; Activity [8]: 14.87%
21 | CC(C)(C)c1ccc(-c2c(C(N)=O)c3c(N)ncnc3n2[C@H]2O[C@@H](CO)[C@@H](O)[C@@H]2O)cc1 | Not Active | Not Active | 
22 | COc1cccc(-c2c(C(N)=O)c3c(N)ncnc3n2[C@H]2O[C@@H](CO)[C@@H](O)[C@@H]2O)c1 | Not Active | Not Active | 
